Measured values: ChEMBL document CHEMBL1129245, “N-heteroaryl-2-phenyl-3-(benzyloxy)piperidines: a novel class of potent orally active human NK1 antagonists” (J Med Chem, 1996)

Tests used:
Rattus norvegicus [1] = experiment: Plasma concentration after 3 mg/kg peroral dosing in rat at 3.0 hh in rats; assay type: ADME, organism-based; parameters: dose 3 mg/kg, route oral; conditions: in vivo, po
Rattus norvegicus [2] = experiment: Plasma concentration after 3 mg/kg peroral dosing in rat at 1.0 hr in rats; assay type: ADME, organism-based; parameters: dose 3 mg/kg, route oral; conditions: in vivo, po
[3] = Bioavailability expressed as F% in Rhesus monkey; assay type: ADME, organism-based, Macaca mulatta; conditions: in vivo
Rhesus monkey [4] = experiment: Plasma concentration after 3 mg/kg intravenous dosing in Rhesus monkey at 2.0 hr; assay type: ADME, organism-based, Macaca mulatta; parameters: dose 3 mg/kg, route intravenous; conditions: in vivo
How it was run: (§1)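 Rhesus monkeys dosed at 3 mg/kg in propylene glycol, intravenously and orally, n = 2 per data point. Plasma concentrations given as mean ± SEM, and pharmacokinetic parameters calculated with standard equations.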

Rattus norvegicus [5] = experiment: Plasma concentration after 3 mg/kg peroral dosing in rat at 4.0h in rats; assay type: ADME, organism-based; parameters: dose 3 mg/kg, route oral; conditions: in vivo, po, 4 h
Rattus norvegicus [6] = experiment: Plasma concentration of 3 mg/kg iv after 0.083 hr in rats; conditions: in vivo
Rattus norvegicus [7] = experiment: Plasma concentration after 3 mg/kg peroral dosing in rat at 5.0 hr in rats; assay type: ADME, organism-based; parameters: dose 3 mg/kg, route oral; conditions: in vivo, po
Rhesus monkey [8] = experiment: Plasma concentration after 3 mg/kg peroral dosing in Rhesus monkey at 6.0 hr; assay type: ADME, organism-based, Macaca mulatta; parameters: dose 3 mg/kg, route oral; conditions: in vivo, po; how it was run: as §1
Rattus norvegicus [9] = experiment: Plasma concentration after 3 mg/kg peroral dosing in rat at 6.0 hr in rats; assay type: ADME, organism-based; parameters: dose 3 mg/kg, route oral; conditions: in vivo, po
Mustela putorius furo = experiment: Effects on […] and vomiting response in ferrets induced by 10 mg/kg iv dose of cisplatin; assay type: functional
How it was run: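 Ferrets given cisplatin 10 mg/kg iv to induce retching and vomiting. Test compound given iv; response observed over a 4 h period, n = 6-8 per group.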

Rhesus monkey [10] = experiment: Plasma concentration after 3 mg/kg peroral dosing in Rhesus monkey at 0.167 hr; assay type: ADME, organism-based, Macaca mulatta; parameters: dose 3 mg/kg, route oral; conditions: in vivo, po; how it was run: as §1
Cavia porcellus [11] = experiment: Inhibition of SP induced dermal extravasation in the guinea pig after peroral administration; assay type: functional; conditions: read-out: ID50 (the source's name)
How it was run: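 Guinea pigs were dosed orally, then challenged with intradermal SP 1 h later. Vascular leakage was measured as Evans blue extravasation into the skin. Dose-response was run with 5-12 animals per point, and ID50 is reported in mg/kg po.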

Rattus norvegicus [12] = experiment: Plasma concentration after 3 mg/kg peroral dosing in rat at 2.0 hr in rats; assay type: ADME, organism-based; parameters: dose 3 mg/kg, route oral; conditions: in vivo, po
Rhesus monkey [13] = experiment: Plasma concentration after 3 mg/kg peroral dosing in Rhesus monkey at 8.0 hr; assay type: ADME, organism-based, Macaca mulatta; parameters: dose 3 mg/kg, route oral; conditions: in vivo, po; how it was run: as §1
Rattus norvegicus [14] = experiment: Plasma concentration after 3 mg/kg peroral dosing in rat at 0.083 hr in rats; assay type: ADME, organism-based; parameters: dose 3 mg/kg, route oral; conditions: in vivo, po
Rhesus monkey [15] = experiment: Plasma concentration after 3 mg/kg intravenous dosing in Rhesus monkey at 0.167 hr; assay type: ADME, organism-based, Macaca mulatta; parameters: dose 3 mg/kg, route intravenous; conditions: in vivo; how it was run: as §1
Rattus norvegicus [16] = experiment: Inhibition of […] of the rat after intravenous administration; assay type: functional; conditions: read-out: ID50 (the source's name)
How it was run: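 Rats given test compound intravenously. Plasma extravasation in the dura mater measured, n = 8-10. ID50 reported in mg/kg iv.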

Rattus norvegicus [17] = experiment: Plasma concentration of 3 mg/kg iv after 2 hr in rats; assay type: ADME, organism-based; parameters: dose 3 mg/kg, route intravenous; conditions: in vivo
How it was run: (§2)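 Rats given compound intravenously and orally in solution. Three rats per time point sampled for plasma drug levels. Pharmacokinetic parameters calculated from the plasma concentration–time data using standard equations. Data reported as mean ± SEM.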

Rhesus monkey [18] = experiment: Plasma concentration after 3 mg/kg intravenous dosing in Rhesus monkey at 4.0h; assay type: ADME, organism-based, Macaca mulatta; parameters: dose 3 mg/kg, route intravenous; conditions: in vivo, 4 h; how it was run: as §1
Rattus norvegicus [19] = experiment: Plasma concentration of 3 mg/kg iv after 4 hr in rats; assay type: ADME, organism-based; parameters: dose 3 mg/kg, route intravenous; conditions: in vivo; how it was run: as §2
Rhesus monkey [20] = experiment: Plasma concentration after 3 mg/kg intravenous dosing in Rhesus monkey at 1.0 hr; assay type: ADME, organism-based, Macaca mulatta; parameters: dose 3 mg/kg, route intravenous; conditions: in vivo; how it was run: as §1
Rattus norvegicus [21] = experiment: Plasma concentration after 3 mg/kg peroral dosing in rat at 7.0 hr in rats; assay type: ADME, organism-based; parameters: dose 3 mg/kg, route oral; conditions: in vivo, po
Rhesus monkey [22] = experiment: Plasma concentration after 3 mg/kg intravenous dosing in Rhesus monkey at 6.0 hr; assay type: ADME, organism-based, Macaca mulatta; parameters: dose 3 mg/kg, route intravenous; conditions: in vivo; how it was run: as §1
Rattus norvegicus [23] = experiment: Plasma concentration after 3 mg/kg peroral dosing in rat at 0.25 hr in rats; assay type: ADME, organism-based; parameters: dose 3 mg/kg, route oral; conditions: in vivo, po
Rattus norvegicus [24] = experiment: Plasma concentration after 3 mg/kg peroral dosing in rat at 0.5 hr in rats; assay type: ADME, organism-based; parameters: dose 3 mg/kg, route oral; conditions: in vivo, po
Rattus norvegicus [25] = experiment: Plasma concentration of 3 mg/kg iv after 0.5 hr in rats; assay type: ADME, organism-based; parameters: dose 3 mg/kg, route intravenous; conditions: in vivo; how it was run: as §2
[26] = VD values expressed in (L/Kg) in Rhesus monkey; assay type: ADME, organism-based, Macaca mulatta; conditions: in vivo
How it was run: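 Rhesus monkeys dosed at 3 mg/kg in propylene glycol, intravenously and orally, with n = 2 per data point. Pharmacokinetic parameters calculated from the plasma concentration data using standard equations. Values given as mean ± SEM.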

Rhesus monkey [27] = experiment: Plasma concentration after 3 mg/kg intravenous dosing in Rhesus monkey at 0.5 hr; assay type: ADME, organism-based, Macaca mulatta; parameters: dose 3 mg/kg, route intravenous; conditions: in vivo; how it was run: as §1
[28] = Plasma clearance after intravenous administration dosing (3 mg/kg) in rat
Rattus norvegicus [29] = experiment: Plasma concentration of 3 mg/kg iv after 3h in rats; assay type: ADME, organism-based; parameters: dose 3 mg/kg, route intravenous; conditions: in vivo; how it was run: as §2
Rattus norvegicus [30] = experiment: Plasma concentration of 3 mg/kg iv after 0.25 hr in rats; assay type: ADME, organism-based; parameters: dose 3 mg/kg, route intravenous; conditions: in vivo; how it was run: as §2
Rhesus monkey [31] = experiment: Plasma concentration after 3 mg/kg peroral dosing in Rhesus monkey at 0.5 hr; assay type: ADME, organism-based, Macaca mulatta; parameters: dose 3 mg/kg, route oral; conditions: in vivo, po; how it was run: as §1
Rattus norvegicus [32] = experiment: Plasma concentration after 3 mg/kg peroral dosing in rat at 8.0 hr in rats; assay type: ADME, organism-based; parameters: dose 3 mg/kg, route oral; conditions: in vivo, po
Rattus norvegicus [33] = experiment: Plasma concentration of 3 mg/kg iv after 7 hr in rats; assay type: ADME, organism-based; parameters: dose 3 mg/kg, route intravenous; conditions: in vivo; how it was run: as §2
Rattus norvegicus [34] = experiment: Plasma concentration of 3 mg/kg iv after 8 hr in rats; assay type: ADME, organism-based; parameters: dose 3 mg/kg, route intravenous; conditions: in vivo; how it was run: as §2
Rhesus monkey [35] = experiment: Plasma concentration after 3 mg/kg intravenous dosing in Rhesus monkey at 8.0 hr; assay type: ADME, organism-based, Macaca mulatta; parameters: dose 3 mg/kg, route intravenous; conditions: in vivo; how it was run: as §1
[36] = Plasma clearance after intravenous administration dosing (3 mg/kg) in Rhesus monkey
[37] = VD values expressed in (L/Kg) in rat; assay type: ADME, organism-based; conditions: in vivo; how it was run: as §2
Rhesus monkey [38] = experiment: Plasma concentration after 3 mg/kg peroral dosing in Rhesus monkey at 1.0 hr; assay type: ADME, organism-based, Macaca mulatta; parameters: dose 3 mg/kg, route oral; conditions: in vivo, po; how it was run: as §1
[39] = Bioavailability in rat; assay type: ADME, organism-based; conditions: in vivo
Rhesus monkey [40] = experiment: Plasma concentration after 3 mg/kg peroral dosing in Rhesus monkey at 2.0 hr; assay type: ADME, organism-based, Macaca mulatta; parameters: dose 3 mg/kg, route oral; conditions: in vivo, po; how it was run: as §1
Oryctolagus cuniculus = organism: Oryctolagus cuniculus; experiment: Displacement of [3H]diltiazem from rabbit skeletal muscle calcium channel; assay type: tissue-based; conditions: Muscle tissue
Rattus norvegicus [41] = experiment: Plasma concentration of 3 mg/kg iv after 5 hr in rats; assay type: ADME, organism-based; parameters: dose 3 mg/kg, route intravenous; conditions: in vivo; how it was run: as §2
Rattus norvegicus [42] = experiment: Plasma concentration of 3 mg/kg iv after 6 hr in rats; assay type: ADME, organism-based; parameters: dose 3 mg/kg, route intravenous; conditions: in vivo; how it was run: as §2
Rattus norvegicus [43] = experiment: Plasma concentration of 3 mg/kg iv after 1 hr in rats; assay type: ADME, organism-based; parameters: dose 3 mg/kg, route intravenous; conditions: in vivo; how it was run: as §2
Rhesus monkey [44] = experiment: Plasma concentration after 3 mg/kg peroral dosing in Rhesus monkey at 4.0h; assay type: ADME, organism-based, Macaca mulatta; parameters: dose 3 mg/kg, route oral; conditions: in vivo, po, 4 h; how it was run: as §1
Substance-P receptor = Substance-P receptor (Homo sapiens, UniProt P25103); experiment: Displacement of [125 I]-Tyr8 SP from the cloned human Tachykinin receptor 1 expressed in CHO cells; assay type: cell-based
Chain of Substance-P receptor (P25103 whole entry): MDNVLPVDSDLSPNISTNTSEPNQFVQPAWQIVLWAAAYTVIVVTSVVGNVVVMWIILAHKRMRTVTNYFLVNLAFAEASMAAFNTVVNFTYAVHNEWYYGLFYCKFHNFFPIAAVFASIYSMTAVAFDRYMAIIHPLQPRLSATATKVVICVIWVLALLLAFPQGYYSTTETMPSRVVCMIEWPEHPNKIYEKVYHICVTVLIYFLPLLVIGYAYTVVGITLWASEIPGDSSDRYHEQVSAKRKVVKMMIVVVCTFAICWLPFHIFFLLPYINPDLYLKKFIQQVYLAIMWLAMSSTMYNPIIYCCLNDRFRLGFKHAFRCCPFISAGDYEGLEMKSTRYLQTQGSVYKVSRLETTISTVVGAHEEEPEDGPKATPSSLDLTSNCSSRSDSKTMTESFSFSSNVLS

Cavia porcellus [45] = experiment: Inhibition of SP- induced dermal guinea pig after peroral administration; assay type: functional; conditions: read-out: ID50 (the source's name)
How it was run: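 Guinea pigs dosed orally with antagonist, then challenged 1 h later with intradermal substance P. Vascular leakage measured as extravasation of Evans blue dye. ID50 (mg/kg po) taken from dose-response data, 5-12 animals per data point.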

For `O=c1[nH]nc(CN2CCC[C@H](OCc3cc(C(F)(F)F)cc(C(F)(F)F)c3)[C@@H]2c2ccccc2)[nH]1`, the Concentration (Rattus norvegicus [1]) was 65 ng/mL, the Concentration (Rattus norvegicus [2]) was 45 ng/mL and the bioavailability [3] was 23.7%. It also gave a Concentration (Rhesus monkey [4]) of 3080 ng/mL, a Concentration (Rattus norvegicus [5]) of 41 ng/mL and a Concentration (Rattus norvegicus [6]) of 599 ng/mL. It also gave a Concentration (Rattus norvegicus [7]) of 25 ng/mL, a Concentration (Rhesus monkey [8]) of 580 ng/mL and a Concentration (Rattus norvegicus [9]) of 12 ng/mL. For the same compound, the ID90 (Mustela putorius furo) was 1 mg/kg, the Concentration (Rhesus monkey [10]) was 20 ng/mL and the ED50 (Cavia porcellus [11]) was 0.037 mg/kg. It also gave a Concentration (Rattus norvegicus [12]) of 94 ng/mL, a Concentration (Rhesus monkey [13]) of 500 ng/mL and a Concentration (Rattus norvegicus [14]) of 11 ng/mL. For the same compound, the Concentration (Rhesus monkey [15]) was 5240 ng/mL, the ED50 (Rattus norvegicus [16]) was 0.028 mg/kg and the Concentration (Rattus norvegicus [17]) was 135 ng/mL. It also gave a Concentration (Rhesus monkey [18]) of 1980 ng/mL, a Concentration (Rattus norvegicus [19]) of 30 ng/mL and a Concentration (Rhesus monkey [20]) of 3660 ng/mL. The Concentration (Rattus norvegicus [21]) was < 5 ng/mL, the Concentration (Rhesus monkey [22]) was 1220 ng/mL and the Concentration (Rattus norvegicus [23]) was 29 ng/mL. It also gave a Concentration (Rattus norvegicus [24]) of 70 ng/mL, a Concentration (Rattus norvegicus [25]) of 291 ng/mL and a Vd [26] of 0.55 L/kg. It also gave a Concentration (Rhesus monkey [27]) of 5020 ng/mL, a clearance [28] of 73 mL/min/kg and a Concentration (Rattus norvegicus [29]) of 52 ng/mL. For the same compound, the Concentration (Rattus norvegicus [30]) was 244 ng/mL, the Concentration (Rhesus monkey [31]) was 50 ng/mL and the Concentration (Rattus norvegicus [32]) was < 5 ng/mL. For the same compound, the Concentration (Rattus norvegicus [33]) was < 5 ng/mL, the Concentration (Rattus norvegicus [34]) was < 5 ng/mL and the Concentration (Rhesus monkey [35]) was 720 ng/mL. The clearance [36] was 2.4 mL/min/kg, the Vd [37] was 6.5 L/kg and the Concentration (Rhesus monkey [38]) was 80 ng/mL. It also gave a bioavailability [39] of 46%, a Concentration (Rhesus monkey [40]) of 150 ng/mL and a Binding affinity (Oryctolagus cuniculus) of 12.6 µM. The Concentration (Rattus norvegicus [41]) was 21 ng/mL, the Concentration (Rattus norvegicus [42]) was 9 ng/mL and the Concentration (Rattus norvegicus [43]) was 203 ng/mL. For the same compound, the Concentration (Rhesus monkey [44]) was 520 ng/mL and the IC50 (Substance-P receptor) was 0.05 nM.
Compound `COc1ccccc1CN[C@H]1CCCN[C@H]1c1ccccc1` [CP-99994] has an ED50 (Rattus norvegicus [16]) of 0.052 mg/kg, an ED50 (Cavia porcellus [45]) of 1.6 mg/kg and a Binding affinity (Oryctolagus cuniculus) of 4 µM.
Work on `FC(F)(F)c1cc(CO[C@H]2CCCN(Cc3nnn[nH]3)[C@H]2c2ccccc2)cc(C(F)(F)F)c1` yielded an IC50 (Substance-P receptor) of 43 nM.
